Source: ChEMBL document CHEMBL3862015, “Synthesis and biological evaluation of furocoumarin derivatives on melanin synthesis in murine B16 cells for the treatment of vitiligo” (2016)
Activity calls are given as the source filed them. The calls are words filed in the database; no cut-off is given here.

tested on: B16-F10; experiment: Induction of melanin synthesis in mouse B16F10 cells at 50 uM after 48 hrs by spectrophotometric analysis relative to control; assay type: functional
In short: (§1)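 B16F10 cells in DMEM with 10% heat-inactivated FBS, penicillin/streptomycin, 37 °C, 5% CO2; 5 × 10^5 cells per well, allowed 24 h, then fresh medium with compound for 48 h. Cells washed in cold PBS, lysed in RIPA on ice 40 min, spun 10,000g 20 min; pellet dissolved in 1 M NaOH, 60 °C 2 h, A405, normalised to protein. Three experiments in duplicate.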

Structure (SMILES) | Activity
Cc1cc(=O)oc2cc3oc4c(c3cc12)CCCC4 | Active
Cc1coc2cc3oc(=O)cc(C)c3cc12 | Active
Cc1cc(=O)oc2cc3occ(-c4ccccc4)c3cc12 | Active
Cc1oc2cc3oc(=O)cc(C)c3cc2c1C | Active
O=c1ccc2cc3ccoc3cc2o1 | Active
Cc1oc2ccc3ccc(=O)oc3c2c1C | Active
Cc1ccc(C(=O)OCc2cc(=O)oc3cc4oc5ccccc5c4cc23)cc1 | 313.1%
O=c1ccc2ccc3occc3c2o1 | Active
O=Cc1cc(=O)oc2cc3oc4ccccc4c3cc12 | Active
Cc1oc2cc3oc(=O)ccc3cc2c1C | Active
O=c1ccc2ccc3oc4c(c3c2o1)CCCC4 | Active
O=c1cc(CO)c2cc3c(cc2o1)oc1ccccc13 | Active
Cc1coc2cc3oc(=O)ccc3cc12 | Active
Cc1cc(=O)oc2c1ccc1occ(C)c12 | Active
COc1c2occc2cc2ccc(=O)oc12 [METHOXSALEN] | 114.5%
Cc1coc2ccc3ccc(=O)oc3c12 | Active
Cc1oc2ccc3c(C)cc(=O)oc3c2c1C | Active
O=c1ccc2cc3c4c(oc3cc2o1)CCCC4 | Active
Cc1cc(=O)oc2c1ccc1occc12 | Active
Cc1ccccc1/N=C/c1cc(=O)oc2cc3oc4ccccc4c3cc12 | 350.5%
O=c1ccc2cc3c(-c4ccccc4)coc3cc2o1 | Active

tested on: B16-F10; experiment: Induction of melanin synthesis in mouse B16F10 cells at 50 uM after 48 hrs by spectrophotometric analysis relative to 8-MOP; assay type: functional; in short: as §1

Structure (SMILES) | fold change (FC)
Cc1ccc(C(=O)OCc2cc(=O)oc3cc4oc5ccccc5c4cc23)cc1 | 3
Cc1ccccc1/N=C/c1cc(=O)oc2cc3oc4ccccc4c3cc12 | 3
